Bioassay records deposited in PubChem BioAssay by several laboratories.
Sampled rows, rich in hits. Any-hit rate of the full collection: about 4.9%.
PHOSPHO1 block: blocks human PHOSPHO1 phosphatase activity. Q8TCT1. recombinant PHOSPHO1, absorbance phosphatase assay. inhibition, % at 13.3 µM. 1.1% of 290,000 active; in the data active = inhibition above about 60%
CHT allo act: human CHT allosteric activation. 0.49% of 310,000 active. B-score at 10 µM. CHT-expressing cells, membrane potential dye, choline EC20; active compounds read high; LV-AA mutant CHT in HEK293 cells. AID 488977;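 active = initial fluorescence not abnormally high and integrated response B-score, plate-corrected, over 3 SD above library mean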
Target sequence (Q9GZV3 whole entry, looked up): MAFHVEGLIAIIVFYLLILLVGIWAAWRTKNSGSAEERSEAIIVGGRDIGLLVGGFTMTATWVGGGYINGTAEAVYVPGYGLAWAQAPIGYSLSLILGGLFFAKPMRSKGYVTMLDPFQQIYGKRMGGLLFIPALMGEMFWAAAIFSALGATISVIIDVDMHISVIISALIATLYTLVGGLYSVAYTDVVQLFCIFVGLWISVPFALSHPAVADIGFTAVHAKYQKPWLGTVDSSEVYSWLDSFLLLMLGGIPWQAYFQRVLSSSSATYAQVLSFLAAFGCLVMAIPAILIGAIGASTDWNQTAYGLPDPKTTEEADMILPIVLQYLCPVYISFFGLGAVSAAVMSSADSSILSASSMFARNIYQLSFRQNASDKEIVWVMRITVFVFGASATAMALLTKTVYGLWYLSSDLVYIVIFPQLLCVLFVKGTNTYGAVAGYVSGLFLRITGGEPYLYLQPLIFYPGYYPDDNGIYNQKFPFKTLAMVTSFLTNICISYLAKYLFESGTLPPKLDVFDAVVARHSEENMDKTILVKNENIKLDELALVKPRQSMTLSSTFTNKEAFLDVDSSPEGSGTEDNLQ
Hep lipid drop: hepatic lipid droplet formation modulation; AML12 mouse hepatocytes, oleate lipid droplets, BODIPY imaging; inhibition, % at 6.5 µM; 0.4% of 240,000 active;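 active = lipid droplet intensity inhibited by at least 50%, with more than 500 cells counted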
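Material – AML12 mouse liver cells · Also added – oleate loading, 100 µM · Compound dosing – 6.5 µM single-point dosing · Times – overnight treatment with compound plus oleate · Measured by – fluorescence imaging, 20x objective, two fields per well · Read-out – percent inhibition of filter-corrected integrated lipid droplet intensity per well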
HSF1 inh: HSF1 inhibition | NIH3T3-HGL HSE-luciferase, MG132-induced, luminescence 8 h; active compounds read low | activity change, negative = inhibition, % at 7.5 µM (by protocol) | 0.77% of 300,000 active;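 active = more than half of replicate wells show activity change below -50%, luminescence cut by over half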;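 note: luciferase reports HSF-1 transcriptional activity via heat shock element; 0% = median of DMSO wells and -100% = zero luminescence signal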
CHT block: inhibits the human high affinity choline transporter; AID 488975; Q9GZV3; CHT-expressing cells, membrane potential dye, choline response; active compounds read low; 0.86% of 310,000 active; B-score at 10 µM;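 active = B-score over 3 SD under the library average, and starting fluorescence ratio not unusually high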;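 note: choline stimulus applied at its EC90 after an EC20 pre-addition; B-score computed on integrated fluorescence ratio after choline addition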
HSF-1 act: increases HSF-1 driven luciferase reporter signal. NIH3T3-HGL HSF-1 luciferase reporter, MG132, 8 h; 100% = twice DMSO control signal. activation, % at 9 µM. 1.7% of 300,000 active;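 active = mean replicate activation of at least 50% with a set share of replicates each reaching 50%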;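 note: 0% = median of the neutral control wells and 100% = twice that signal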
CHT act confirm: confirmation of human choline transporter (CHT) activators. CHT-expressing cells, membrane potential dye fluorescence (FDSS); % of choline EC20–EC90 response window; HEK293 expressing CHT LV-AA mutant; choline added at its EC20. activation, % at 10 µM. AID 504833. shares compounds with CHT allo act. 91% of 2,500 active;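 active = primary screen active, with duplicate mean activation above negative control mean plus 3 SD, cut at about 11% in these data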
HEK293 MP dye: counter-screen for CHT activators: effect in parental HEK293 cells. membrane potential dye fluorescence (FDSS); measured after EC20 choline addition. shares compounds with CHT allo act. 62% of 2,500 active. AID 623908. ratio readout change at 10 µM, hits read low;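 active = duplicate-averaged ratio beyond 3 SD from buffer wells, up or down, though filed actives are nearly all decreases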
Numbers without * were called inactive; i = inactive; ? = inconclusive; nt = no result shown.

SMILES	PHOSPHO1 block	CHT allo act	Hep lipid drop	HSF1 inh	CHT block	HSF-1 act	CHT act confirm	HEK293 MP dye
CCN(Cc1ccccc1)C(c1ccc(Cl)cc1)c1nnnn1C(C)(C)C (configuration not stated)	15.9	7.19*	nt	2.8	i	-8.6	31.6*	i
COC(=O)CSc1cc(C)nc2ccc(OC)cc12	12.6	i	nt	5.3	i	-4.0	44.5*	-49.6*
COCCN(Cc1cc2ccccc2[nH]c1=O)C(=O)c1ccccc1OC	5.8	i	11.7	0.8	i	-4.3	nt	nt
Cc1ccc(C(C(=O)NC2CCCCC2)N(C(=O)CCCC(=O)Nc2ccccn2)c2ccc3c(c2)OCCO3)cc1 (configuration not stated)	-34.5	i	0.2	-1.6	i	2.3	nt	nt
CCN(CC)C1CCN(c2nc3nonc3nc2NCCOC)C1 (configuration not stated)	9.7	i	15.1	-1.1	i	-7.1	nt	nt
O=c1c2ccccc2nnn1CSc1ccc2ccccc2n1	-6.8	i	-14.4	14.9	i	?	nt	nt
Cc1ccc(NC(=O)CSCc2cc(=O)n3cc(C)sc3n2)cc1	34.1	i	6.4	9.9	i	16.0	nt	nt
CC(NC(=O)C(c1ccccc1)c1ccccc1)c1ccc(S(N)(=O)=O)cc1 (configuration not stated)	27.5	i	-0.6	8.2	i	2.3	nt	nt
CCOC(=O)/C(C#N)=C/c1cc(C)n(-c2ccc(C)cc2)c1C	-11.5	i	-4.8	-5.0	i	-13.0	nt	nt
OCC1(CCCc2ccccc2)CCN(C2CCC2)CC1	13.8	i	-2.2	-2.7	i	0.4	nt	nt
CC(C)C[C@H]1CN=C(Nc2ccccc2)N1CC1CCC(C(C)(C)C)CC1 (some centres not stated)	nt	28.5*	nt	nt	i	nt	59.0*	i
COc1ccc(CN2CCc3c([nH]c4ccccc34)C2)c(OC)c1C	33.9	i	-16.5	-12.8	i	-23.9	32.1*	i
Oc1ccc(/C=N/NC(=S)Nc2cccnc2)cc1O	3.2	i	2.3	-1.6	i	-7.6	nt	nt
Cn1c(=O)c2c(nc(CN3CCCCC3)n2CCc2ccccc2)n(C)c1=O	4.6	12.3*	nt	nt	i	nt	47.4*	i
COc1ccc(CN(C)C(C)C(=O)Nc2cccc3ccccc23)cc1 (configuration not stated)	34.6	i	-34.5	1.1	i	11.3	3.6	i
COc1cc(C(=O)OCCCN2CCCN(CCCOC(=O)c3cc(OC)c(OC)c(OC)c3)CC2)cc(OC)c1OC	nt	9.12*	nt	2.8	i	-3.3	44.5*	-31*
O=C(COC(=O)COc1ccccc1[N+](=O)[O-])Nc1ccccc1Br	4.1	i	18.0	-2.9	i	1.4	nt	nt
O=C(NN=C1CCCC1)c1ccccc1OCc1ccc(Cl)cc1	40.1	10.1*	3.7	15.1	i	30.6	13.2*	i
CCOC(=O)c1c(CSCc2ccccc2)oc2ccc(O)c(CN(C)C)c12	3.8	10.5*	-1.7	-79.0*	i	-84.1	24.6*	i
O=S(=O)(c1ccc(C2=CSC3=NCCN23)cc1)N1CCOCC1	15.9	6.32*	nt	-1.5	i	-25.7	36.3*	-40.3*
COc1cc(C(=O)Nc2sc3c(c2C(=O)NCc2ccco2)CCCC3)cc(OC)c1OC	20.1	7.62*	-11.7	5.2	i	6.4	7.8	i
Cc1nc(C)c(-c2csc(Nc3cccnc3)n2)s1	13.9	i	23.7	2.7	i	0.8	35.4*	-34.5*
Cc1cc(NC(=O)CCC(=O)N(Cc2ccco2)C2(C(=O)NC3CCCCC3)CCCC(C)C2)no1 (configuration not stated)	6.5	i	-10.8	3.8	i	17.0	18.6*	i
Cc1ccc(C(=O)c2cc([N+](=O)[O-])ccc2N2CCOCC2)cc1	-22.0	nt	-4.6	-11.0	nt	-13.9	nt	nt
CC(=O)N1CCN(c2ccccc2NC(=O)COc2cc(C)ccc2C(C)C)CC1	27.0	9.95*	-11.3	nt	i	nt	44.1*	i
SMILES	PHOSPHO1 block	CHT allo act	Hep lipid drop	HSF1 inh	CHT block	HSF-1 act	CHT act confirm	HEK293 MP dye
CCN(c1ccc(NS(=O)(=O)c2cc(Cl)ccc2Cl)cc1)C(C)C	1.0	i	-9.5	-12.5	i	-5.6	nt	nt
CC(C)Cc1ccc(C(C)C(N)=NCCc2ccccc2)cc1 (configuration not stated)	1.0	13.1*	-14.2	9.1	i	18.6	6.3	i
COC(=O)c1ccc(OC)c(CSc2nnc(COc3cccc(C)c3)o2)c1	1.8	i	-3.5	-8.5	i	12.7	19.2*	i
CCOC(=O)C(C)Sc1cc(CS(=O)(=O)c2ccccc2)nc(-c2ccccc2)n1 (configuration not stated)	16.2	7.7*	nt	7.4	i	-6.9	5.7	i
COc1cc2[nH]c(=O)n(CCC(=O)N3CCC(N4CCCCC4)CC3)c(=O)c2cc1OC	3.8	i	nt	-8.1	i	7.8	nt	nt
CCC(C)Sc1nc2c(c(=O)[nH]c(=O)n2C)n1Cc1ccc(Cl)cc1 (configuration not stated)	1.7	i	nt	12.7	i	0.7	nt	nt
COc1ccc(NC(=O)CN2CCN(CC(=O)Nc3ccc(OC)cc3)CC2)cc1	18.5	i	2.0	-1.8	i	9.1	nt	nt
Cn1c(=O)c(C(=O)NCc2ccccc2)c(O)c2ccccc21	34.8	i	-7.4	5.6	i	11.1	nt	nt
COc1ccc(S(=O)(=O)Cc2ccc(C(=O)N3CCN(c4ccccc4F)CC3)o2)cc1	8.6	i	nt	8.1	i	32.8	nt	nt
CCOc1ccc(S(=O)(=O)NCc2ccco2)c2ccccc12	1.4	i	nt	6.2	i	3.3	16.5*	i
CCCCNC(=O)CCC(=O)Nc1ccc2nc(N3CCC(C)CC3)cc(C)c2c1	-16.5	i	7.8	nt	i	nt	37.5*	-35.2*
CCN1CCN(CCNC(=O)c2ccc(/C=C3/Sc4ccccc4N(Cc4cccc(Cl)c4)C3=O)cc2)CC1	-22.7	i	-6.9	1.7	i	10.6	17.3*	-27.8*
CC(C)n1cnc2c(Nc3cccc(Cl)c3)nc(NCCCO)nc21	20.4	i	2.9	-9.8	i	-24.2	8.8	i
O=C(COC(=O)Cc1n[nH]c(=O)c2ccccc12)Nc1c(Cl)cccc1C(F)(F)F	nt	i	nt	-5.6	i	2.6	nt	nt
Cc1cc(N2CCN(CC(O)C(F)(F)F)CC2)c2ccccc2n1 (configuration not stated)	6.2	i	-0.9	7.1	i	1.6	72.3*	-72.1*
O=C(Nc1nccs1)[C@@H]1CCCN1C(=O)c1cccs1	36.0	i	29.8	-6.1	i	7.3	nt	nt
CCOC(=O)c1c(CN2CCN(C)CC2)n(C)c2cc(Br)c(OC)cc12	10.9	i	-2.1	-0.6	i	3.9	38.7*	-55.2*
